Measurements taken from ChEMBL document CHEMBL3763127, “Design, synthesis and biological evaluation of novel asperphenamate derivatives” (Eur J Med Chem, 2016).

How the values were obtained:
Format in all cases: functional, cell-based
[1] = test system: MCF7; assay: Cytotoxicity against human MCF7 cells after 3 days by MTT assay; conditions: MCF7, 72 h
Procedure, shortened: (§1)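 MCF-7, HeLa and BEL-7402 cells were grown in RPMI 1640 with 10% heat-inactivated FBS, 1 mM glutamine and penicillin/streptomycin at 37 °C under 5% CO2. They were exposed to compound for 3 days, then read by MTT at 570 nm. Viability was taken as treated/control absorbance, and IC50 was derived from it. Values are mean SD of three independent experiments.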

[2] = test system: HeLa; assay: Cytotoxicity against human HeLa cells after 3 days by MTT assay; conditions: 72 h; procedure, shortened: as §1
[3] = Cytotoxicity against human Bel7402 cells after 3 days by MTT assay; conditions: Bel-7402, 72 h; procedure, shortened: as §1

Row | SMILES | IC50 [1] [µM] | IC50 [2] [µM] | IC50 [3] [µM]
1 | Cc1ccc(S(=O)(=O)N[C@H](Cc2ccccc2)C(=O)OC[C@@H](Cc2ccccc2)NC(=O)c2ccccc2)cc1 | 36.7 | 31.6 | 22.2
2 | O=C(N[C@H](COC(=O)[C@H](Cc1ccccc1)NC(=O)n1ccnc1)Cc1ccccc1)c1ccccc1 | > 100 | > 100 | > 100
3 | Cc1ccc(S(=O)(=O)N[C@@H](Cc2ccccc2)C(=O)OC[C@@H](Cc2ccccc2)NC(=O)c2ccccc2)cc1 | 28.6 | 41.9 | 54.3
4 | O=C(N[C@H](COC(=O)[C@@H](Cc1ccccc1)NC(=O)n1ccnc1)Cc1ccccc1)c1ccccc1 (single isomer, unassigned) | 66.2 | 72.5 | 78.4
5 | O=C(N[C@@H](COC(=O)[C@@H](Cc1ccccc1)NC(=O)n1ccnc1)Cc1ccccc1)c1ccccc1 | 87.2 | 79.1 | 91.1
6 | O=C(N[C@@H](COC(=O)[C@@H](Cc1ccccc1)NC(=O)c1ccco1)Cc1ccccc1)c1ccccc1 | > 100 | > 100 | > 100
7 | O=C(N[C@@H](COC(=O)[C@H](Cc1ccccc1)NC(=O)c1ccncc1)Cc1ccccc1)c1ccccc1 (single isomer, unassigned) | 64.8 | > 100 | > 100
8 | O=C(N[C@H](COC(=O)[C@@H](Cc1ccccc1)NC(=O)c1ccco1)Cc1ccccc1)c1ccccc1 (single isomer, unassigned) | > 100 | > 100 | > 100
9 | CS(=O)(=O)N[C@@H](Cc1ccccc1)C(=O)OC[C@@H](Cc1ccccc1)NC(=O)c1ccccc1 | > 100 | > 100 | > 100
10 | O=C(N[C@@H](COC(=O)[C@@H](Cc1ccccc1)NC(=O)c1cccnc1)Cc1ccccc1)c1ccccc1 | > 100 | > 100 | > 100
11 | Cc1ccc(S(=O)(=O)N[C@@H](Cc2ccccc2)C(=O)OC[C@H](Cc2ccccc2)NC(=O)c2ccccc2)cc1 | 61.1 | 37.6 | 50
12 | O=C(N[C@H](COC(=O)[C@@H](Cc1ccccc1)NC(=O)c1cccs1)Cc1ccccc1)c1ccccc1 | > 100 | > 100 | > 100
13 | CS(=O)(=O)N[C@H](Cc1ccccc1)C(=O)OC[C@@H](Cc1ccccc1)NC(=O)c1ccccc1 | 60 | 64 | 52.2
14 | O=C(N[C@@H](COC(=O)[C@@H](Cc1ccccc1)NC(=O)c1cccs1)Cc1ccccc1)c1ccccc1 | > 100 | > 100 | > 100
15 | CS(=O)(=O)N[C@@H](Cc1ccccc1)C(=O)OC[C@H](Cc1ccccc1)NC(=O)c1ccccc1 | 76.3 | 93.9 | 70.4
16 | O=C(N[C@@H](COC(=O)[C@@H](Cc1ccccc1)NC(=O)c1ccncc1)Cc1ccccc1)c1ccccc1 | 53.6 | 89.7 | 64.7

Row | SMILES | IC50 [1] [µM] | IC50 [2] [µM] | IC50 [3] [µM]
17 | O=C(N[C@@H](COC(=O)[C@@H](Cc1ccccc1)NC(=O)n1cncn1)Cc1ccccc1)c1ccccc1 | 89 | 91.2 | 95.7
18 | O=C(N[C@@H](COC(=O)[C@H](Cc1ccccc1)NC(=O)c1cccnc1)Cc1ccccc1)c1ccccc1 (single isomer, unassigned) | > 100 | > 100 | > 100
19 | O=C(N[C@@H](COC(=O)[C@H](Cc1ccccc1)NC(=O)c1ccco1)Cc1ccccc1)c1ccccc1 (single isomer, unassigned) | > 100 | > 100 | > 100
20 | O=C(N[C@@H](COC(=O)[C@H](Cc1ccccc1)NC(=O)n1ccnc1)Cc1ccccc1)c1ccccc1 (single isomer, unassigned) | > 100 | > 100 | > 100
21 | O=C(N[C@H](COC(=O)[C@H](Cc1ccccc1)NC(=O)n1cncn1)Cc1ccccc1)c1ccccc1 | > 100 | > 100 | > 100
22 | O=C(N[C@H](COC(=O)[C@@H](Cc1ccccc1)NC(=O)c1cccnc1)Cc1ccccc1)c1ccccc1 (single isomer, unassigned) | 16.7 | 24.9 | 16.6
23 | O=C(N[C@H](COC(=O)[C@H](Cc1ccccc1)NC(=O)c1cccnc1)Cc1ccccc1)c1ccccc1 | > 100 | > 100 | > 100
24 | CS(=O)(=O)N[C@H](Cc1ccccc1)C(=O)OC[C@H](Cc1ccccc1)NC(=O)c1ccccc1 | 21.9 | 22.1 | 37
25 | O=C(N[C@H](COC(=O)[C@@H](Cc1ccccc1)NC(=O)n1cncn1)Cc1ccccc1)c1ccccc1 (single isomer, unassigned) | 67.5 | 78.9 | 82.1
26 | O=C(N[C@@H](COC(=O)[C@H](Cc1ccccc1)NC(=O)c1cccs1)Cc1ccccc1)c1ccccc1 | > 100 | > 100 | > 100
27 | O=C(N[C@H](COC(=O)[C@H](Cc1ccccc1)NC(=O)c1cccs1)Cc1ccccc1)c1ccccc1 | > 100 | > 100 | > 100
28 | O=C(N[C@@H](COC(=O)[C@H](Cc1ccccc1)NC(=O)n1cncn1)Cc1ccccc1)c1ccccc1 (single isomer, unassigned) | > 100 | > 100 | > 100
29 | O=C(N[C@H](COC(=O)[C@H](Cc1ccccc1)NC(=O)c1ccco1)Cc1ccccc1)c1ccccc1 | > 100 | > 100 | > 100
30 | O=C(N[C@H](COC(=O)[C@H](Cc1ccccc1)NC(=O)c1ccncc1)Cc1ccccc1)c1ccccc1 | > 100 | > 100 | > 100
31 | O=C(N[C@H](COC(=O)[C@@H](Cc1ccccc1)NC(=O)c1ccncc1)Cc1ccccc1)c1ccccc1 (single isomer, unassigned) | 15.3 | 33.8 | 19.3
